According to ChEMBL document CHEMBL1139691, “Microwave-assisted synthesis of thieno[2,3-c]pyridine derivatives as a new series of allosteric enhancers at the adenosine A(1) receptor” (Bioorg Med Chem Lett, 2006):
Active and inactive are the calls of the source. The rule behind the calls is not given here.

Columns and labels:
[1] = biological target: T1, Adenosine receptor A1 (Homo sapiens) (UniProt P30542); assay: Activity at human recombinant adenosine A1 receptor expressed in CHO cells assessed as inhibition of forskolin-stimulated cAMP accumulation in presence of CPA at 0.01 uM relative to control; format: functional, cell-based; set-up: scale not given: the % may be the effect or the level left
T1 sequence (whole entry): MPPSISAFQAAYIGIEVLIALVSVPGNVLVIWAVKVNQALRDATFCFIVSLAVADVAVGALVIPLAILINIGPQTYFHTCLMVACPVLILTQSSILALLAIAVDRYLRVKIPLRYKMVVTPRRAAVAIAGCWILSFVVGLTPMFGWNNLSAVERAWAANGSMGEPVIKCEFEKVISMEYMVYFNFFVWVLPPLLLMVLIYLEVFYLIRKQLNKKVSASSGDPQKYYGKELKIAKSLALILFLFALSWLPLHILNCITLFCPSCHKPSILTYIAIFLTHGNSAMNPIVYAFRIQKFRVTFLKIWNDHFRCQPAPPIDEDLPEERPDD
In short: (§1)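 CHO cells stably expressing human A1 receptor (about 5 pmol/mg protein), grown 48–72 h in Ham's F12 with FBS and G-418. Cells were washed in HBSS for 6 min at 37 °C, then incubated 6 min at 37 °C in HBSS with adenosine deaminase (0.5 U/ml), 20 µM rolipram, 1 µM forskolin and 0.03 nM CPA, plus compound at 0.01–10 µM. Stopped with 50 mM HCl; cAMP read by acetylation radioimmunoassay. Quadruplicates; averaged over six experiments.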

[2] = biological target: T1, Adenosine receptor A1 (Homo sapiens); assay: Displacement of [3H]DPCPX from human adenosine A1 receptor expressed in CHO cells at 10 uM; format: cell-based
In short: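 Competition for 1 nM [3H]DPCPX at CHO hA1 membranes (100 µg protein), 150 min at 25 °C, Tris-HCl pH 7.4. Nonspecific binding defined with 1 µM DPCPX. Compound tested at 10 µM; percent displacement reported, n = 3.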

[3] = biological target: T1, Adenosine receptor A1 (Homo sapiens); assay: Activity at human recombinant adenosine A1 receptor expressed in CHO cells assessed as inhibition of forskolin-stimulated cAMP accumulation in presence of CPA at 0.1 uM relative to control; format: functional, cell-based; set-up: scale not given: the % may be the effect or the level left; in short: as §1
[4] = biological target: Adenosine A2 receptor (Homo sapiens) (UniProt P29275+P29274); assay: Displacement of [3H]ZM 241385 from human adenosine A2 receptor expressed in CHO cells at 10 uM; format: cell-based
In short: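 Competition for [3H]ZM 241385 at CHO hA2A membranes (100 µg protein), 60 min at 4 °C, Tris-HCl with MgCl2, pH 7.4. Nonspecific binding defined with 1 µM ZM241385. Compound tested at 10 µM; percent displacement reported, n = 3.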

[5] = biological target: T1, Adenosine receptor A1 (Homo sapiens); assay: Activity at human recombinant adenosine A1 receptor expressed in CHO cells assessed as inhibition of forskolin-stimulated cAMP accumulation in presence of CPA at 1 uM relative to control; format: functional, cell-based; set-up: scale not given: the % may be the effect or the level left; in short: as §1
[6] = biological target: T2, Adenosine receptor A3 (Homo sapiens) (UniProt P0DMS8); assay: Displacement of [3H]MRE-3008F20 from human adenosine A3 receptor expressed in CHO cells at 10 uM; format: cell-based
T2 sequence (whole entry): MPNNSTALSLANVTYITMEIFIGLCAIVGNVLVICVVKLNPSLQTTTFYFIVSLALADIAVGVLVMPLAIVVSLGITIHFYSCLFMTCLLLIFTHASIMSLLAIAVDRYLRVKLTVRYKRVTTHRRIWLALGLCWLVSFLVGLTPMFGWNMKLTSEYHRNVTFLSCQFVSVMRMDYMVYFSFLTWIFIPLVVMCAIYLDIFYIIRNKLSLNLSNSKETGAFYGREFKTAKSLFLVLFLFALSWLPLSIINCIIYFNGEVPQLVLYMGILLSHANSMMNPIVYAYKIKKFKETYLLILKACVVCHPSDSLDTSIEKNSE
In short: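 Competition for [3H]MRE-3008F20 at CHO hA3 membranes (100 µg protein), 150 min at 4 °C, Tris-HCl with MgCl2 and 1 mM EDTA, pH 7.4. Compound tested at 10 µM; percent displacement reported, n = 3.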

[7] = biological target: T1, Adenosine receptor A1 (Homo sapiens); assay: Activity at human recombinant adenosine A1 receptor expressed in CHO cells assessed as inhibition of forskolin-stimulated cAMP accumulation in the presence of CPA at 10 uM; format: functional, cell-based; set-up: scale not given: the % may be the effect or the level left; in short: as §1
[8] = biological target: T1, Adenosine receptor A1 (Homo sapiens); assay: Activity at human recombinant adenosine A1 receptor expressed in CHO cells assessed as inhibition of forskolin-stimulated cAMP accumulation in presence of CPA at 10 uM relative to control; format: functional, cell-based; set-up: scale not given: the % may be the effect or the level left; in short: as §1
[9] = biological target: T1, Adenosine receptor A1 (Homo sapiens); assay: Activity at human recombinant adenosine A1 receptor expressed in CHO cells assessed as inhibition of forskolin-stimulated cAMP accumulation in the presence of CPA relative to control; format: functional, cell-based; set-up: scale not given: the % may be the effect or the level left; in short: as §1

Activity [1]	inhibition [2]	Activity [3]	inhibition [4]	Activity [5]	inhibition [6]	Activity [7]	Activity [8]	Activity [9]	Structure (SMILES)
101%	0%	95%	0%	82%	0%	37%	63%	–	Nc1sc2cnccc2c1C(=O)c1cccc(C(F)(F)F)c1
95%	0%	97%	0%	90%	0%	–	94%	–	COc1ccc(C(=O)c2c(N)sc3cnccc23)cc1
103%	0%	98%	0%	97%	0%	–	111%	–	Nc1sc2cnccc2c1C(=O)c1ccccc1Cl
97%	0%	93%	0%	81%	–	–	52%	48%	Cc1sc(N)c(C(=O)c2cccc(C(F)(F)F)c2)c1C
102%	45%	107%	0%	107%	0%	–	121%	–	Cc1ccc(C(=O)c2c(N)sc3cnccc23)cc1
113%	0%	108%	0%	103%	0%	–	105%	–	Nc1sc2cnccc2c1C(=O)c1ccc(Cl)c(Cl)c1
91%	0%	89%	0%	90%	0%	–	100%	–	Nc1sc2cnccc2c1C(=O)c1ccccc1
111%	35%	104%	0%	107%	0%	–	98%	–	Nc1sc2cnccc2c1C(=O)c1cccs1
113%	0%	112%	0%	107%	0%	Active	66%	–	Nc1sc2cnccc2c1C(=O)c1cccc2ccccc12
104%	50%	102%	0%	96%	0%	–	114%	–	Nc1sc2cnccc2c1C(=O)c1ccc(Cl)cc1
97%	0%	89%	0%	84%	0%	–	104%	–	Nc1sc2cnccc2c1C(=O)c1ccc(Br)cc1
